The target in series [1] is T1, DNA polymerase (Human herpesvirus 5) (UniProt A6BMM6).
T1 sequence (whole entry): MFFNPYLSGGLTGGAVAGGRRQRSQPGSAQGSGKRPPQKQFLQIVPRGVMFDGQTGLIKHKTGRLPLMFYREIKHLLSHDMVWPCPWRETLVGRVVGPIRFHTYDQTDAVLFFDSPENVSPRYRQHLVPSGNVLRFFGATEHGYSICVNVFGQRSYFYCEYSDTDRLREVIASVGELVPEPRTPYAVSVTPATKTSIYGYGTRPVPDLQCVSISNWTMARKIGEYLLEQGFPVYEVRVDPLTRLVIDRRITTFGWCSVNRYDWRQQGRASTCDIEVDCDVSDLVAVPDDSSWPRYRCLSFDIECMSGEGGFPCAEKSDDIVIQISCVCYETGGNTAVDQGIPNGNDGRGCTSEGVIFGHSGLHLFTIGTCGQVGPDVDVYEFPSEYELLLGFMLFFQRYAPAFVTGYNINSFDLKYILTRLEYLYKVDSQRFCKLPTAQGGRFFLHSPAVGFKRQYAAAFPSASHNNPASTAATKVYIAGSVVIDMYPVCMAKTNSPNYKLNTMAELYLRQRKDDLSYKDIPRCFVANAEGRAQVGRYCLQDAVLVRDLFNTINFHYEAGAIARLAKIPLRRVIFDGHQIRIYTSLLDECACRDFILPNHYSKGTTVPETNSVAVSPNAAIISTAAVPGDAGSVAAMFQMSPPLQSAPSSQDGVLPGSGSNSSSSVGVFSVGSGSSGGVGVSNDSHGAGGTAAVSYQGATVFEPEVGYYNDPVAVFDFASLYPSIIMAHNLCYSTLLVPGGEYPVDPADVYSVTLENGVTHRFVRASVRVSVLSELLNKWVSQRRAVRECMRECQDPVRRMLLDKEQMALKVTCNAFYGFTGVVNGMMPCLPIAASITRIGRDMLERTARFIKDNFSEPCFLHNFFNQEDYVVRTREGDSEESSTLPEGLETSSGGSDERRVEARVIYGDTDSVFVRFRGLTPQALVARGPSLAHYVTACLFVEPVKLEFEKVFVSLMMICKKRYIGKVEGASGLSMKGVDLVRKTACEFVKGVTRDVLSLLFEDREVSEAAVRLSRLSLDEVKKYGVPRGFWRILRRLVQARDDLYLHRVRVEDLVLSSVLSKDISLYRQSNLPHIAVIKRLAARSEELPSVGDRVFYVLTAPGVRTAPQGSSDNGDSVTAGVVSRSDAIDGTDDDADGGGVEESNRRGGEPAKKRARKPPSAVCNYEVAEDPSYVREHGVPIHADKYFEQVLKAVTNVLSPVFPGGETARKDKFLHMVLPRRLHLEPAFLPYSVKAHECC
Description: Inhibition of HCMV UL54-encoded DNA polymerase at 5 to 7.5 uM after 60 mins. The following applies: Human betaherpesvirus 5.

For series [2], the system named is Human betaherpesvirus 5. Kind of series: Antiviral activity against ganciclovir-resistant HCMV with DNA polymerase mutant in HEL cells assessed as reduction of virus-induced cytopathogenicity. The following applies: Human betaherpesvirus 5, HEL. Type of series: functional, organism-based. In a few lines: (§1)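 Resistant mutants raised in vitro by serial passage of HCMV AD-169 under rising drug concentrations. Confluent HEL fibroblasts infected at 100 PFU/well for 2 h, then the inoculum was removed. Cells were kept with serial compound concentrations in duplicate for 7 days at 37 °C. After ethanol fixation, cytopathicity was scored microscopically. EC50 is the concentration halving virus-induced cytopathicity.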

For series [3], the system named is Human betaherpesvirus 5. Kind of series: Antiviral activity against (S)-3-hydroxy-2-phosphonomethoxypropyl cytosine-resistant HCMV with DNA polymerase mutant in HEL cells assessed as reduction of virus-induced cytopathogenicity. The following applies: Human betaherpesvirus 5, HEL. The format is functional, organism-based. In a few lines:
as §1
For orientation: Damage to the host cells serves as the signal in cytopathic effect assays.

In series [4] the test system is Human betaherpesvirus 5. Description: Antiviral activity against (S)-3-hydroxy-2-phosphonomethoxypropyl adenine-resistant HCMV with DNA polymerase mutant in HEL cells assessed as reduction of virus-induced cytopathogenicity. Type of series: functional, organism-based. Particulars: Human betaherpesvirus 5, HEL. An outline of the steps: as §1
In series [5] the test system is Human betaherpesvirus 5. Kind of series: Antiviral activity against foscarnet-resistant HCMV with DNA polymerase mutant in HEL cells assessed as reduction of virus-induced cytopathogenicity. Type of series: functional, organism-based. Particulars: Human betaherpesvirus 5, HEL. An outline of the steps:
as §1

The subject of series [6] is Human betaherpesvirus 5. Description: Antiviral activity against acyclovir-resistant HCMV with DNA polymerase mutant in HEL cells assessed as reduction of virus-induced cytopathogenicity. The format is functional, organism-based. The following applies: Human betaherpesvirus 5, HEL. In a few lines: as §1
For series [7], the system named is Human betaherpesvirus 5. Description: Antiviral activity against HCMV 6 with […] mutation in HEL cells assessed as reduction of virus-induced cytopathogenicity. The format is functional, organism-based. The following applies: Human betaherpesvirus 5, HEL. An outline of the steps:
(§2)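 Drug-resistant HCMV clinical isolates from immunocompromised patients, carrying UL97 and/or DNA polymerase mutations. Confluent HEL fibroblasts infected at 100 PFU/well for 2 h, then residual virus was removed. Medium with serial compound concentrations added in duplicate for 7 days at 37 °C. After ethanol fixation, cytopathicity was scored microscopically. EC50 is the concentration reducing cytopathicity by 50%.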

In series [8] the test system is Human betaherpesvirus 5. Description: Antiviral activity against HCMV 521 with […] and DNA polymerase mutation in HEL cells assessed as reduction of virus-induced cytopathogenicity. The format is functional, organism-based. The following applies: Human betaherpesvirus 5, HEL. An outline of the steps: as §2
Series [9] concerns Human betaherpesvirus 5. Kind of series: Antiviral activity against HCMV 530 with […] and DNA polymerase mutation in HEL cells assessed as reduction of virus-induced cytopathogenicity. The format is functional, organism-based. The following applies: Human betaherpesvirus 5, HEL. An outline of the steps: as §2
Series [10] concerns Human betaherpesvirus 5. Description: Antiviral activity against HCMV Davis in HEL cells assessed as reduction of virus-induced cytopathogenicity after 7 days. Type of series: functional, organism-based. The following applies: Human betaherpesvirus 5, Davis, 168 h. An outline of the steps:
(§3)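 Confluent HEL fibroblasts were infected with strain AD-169 or Davis at 100 PFU/well. After 2 h, residual virus was removed and medium with serial compound concentrations was added, in duplicate. Plates were held 7 days at 37 °C, fixed with ethanol, and scored microscopically for virus-induced cytopathicity. EC50 is the concentration reducing cytopathicity by 50%.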

Series [11] deals with Human betaherpesvirus 5. Description: Antiviral activity against HCMV AD169 in HEL cells assessed as reduction of virus-induced cytopathogenicity after 7 days. Type of series: functional, organism-based. Particulars: Human betaherpesvirus 5, AD169, HEL, 168 h. In a few lines: as §3
Series [12] is described as follows: Cytotoxicity against HEL cells assessed as alteration in cell morphology after 3 days. The following applies: human. The format is cell-based. In a few lines:
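Minimum cytotoxic concentration: the lowest compound concentration causing a microscopically detectable alteration of HEL cell morphology.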

Series [13] deals with Human betaherpesvirus 5. Kind of series: Inhibition of immediate early antigen expression in HCMV Davis in HEL cells at 48 hrs post infection by flow cytometry. Type of series: functional, organism-based. In a few lines: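 HEL cells were infected with HCMV Davis, with compound dilutions added at infection and incubation at 37 °C. Cells were acetone-fixed at 4 °C, resuspended in PBS with 5% gelatin, and stained at 37 °C with a mAb against IE proteins 1 and 2. A fluorescein-labelled rabbit anti-mouse IgG was applied for 30 min, cells were fixed in 0.5% formaldehyde and analysed by flow cytometry. Background fluorescence of uninfected cells was subtracted.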
A general note: A flow cytometer gives signals particle by particle.

For series [14], the system named is Human betaherpesvirus 5. Description: Antiviral activity against HCMV in HEL cells assessed as reduction of virus-induced cytopathogenicity administered at 56 hrs post infection. The format is functional, organism-based. An outline of the steps:
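Time-of-addition: confluent HEL cultures were infected with about 100 PFU/well of HCMV Davis. Compound dilutions were added at 0 h or at later time points post infection, with one plate set per time point. Seven days after infection, plates were ethanol-fixed and Giemsa-stained. Antiviral effect was scored microscopically and EC50 calculated.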

Series [15] deals with Murid betaherpesvirus 1. Description: Antiviral activity against MCMV in mouse C127I cells assessed as reduction of virus-induced cytopathogenicity after 7 days. The following applies: Murid betaherpesvirus 1, C127I, 168 h. Type of series: functional, organism-based. An outline of the steps: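 MCMV Smith strain on confluent C127I cells, run as the HCMV assay: 100 PFU/well for 2 h, inoculum removed, then serial compound concentrations in duplicate for 7 days at 37 °C. Cytopathicity was scored microscopically after ethanol fixation. EC50 is the concentration reducing virus-induced cytopathicity by 50%.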

Series [16] deals with Human alphaherpesvirus 3. Kind of series: Antiviral activity against wild-type VZV in HEL cells after 5 days by plaque reduction assay. Type of series: functional, organism-based. The following applies: Human alphaherpesvirus 3, HEL, 120 h. In a few lines:
(§4)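 Plaque reduction on confluent HEL monolayers infected with 20 PFU/well of cell-associated VZV. After 2 h, inoculum was replaced by compound dilutions in duplicate, with infected-untreated controls. After 5 days, cells were fixed and Giemsa-stained and plaques counted. EC50 is the concentration reducing plaque formation by 50% versus untreated control.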
For orientation: Plaque reduction counts the foci of infection that form in a cell layer.

Series [17] relates to Human alphaherpesvirus 1. Description: Antiviral activity against HSV1. Type of series: functional, organism-based.
The nature of series [18]: Cytotoxicity against HEL cells assessed as reduction in cell growth after 3 days. The following applies: human. Type of series: cell-based. An outline of the steps:
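HEL cells were seeded at 5 × 10³ cells/well and allowed to proliferate for 24 h. Compound-containing medium was then added at several concentrations for 3 days at 37 °C. Cells were counted with a Coulter counter. CC50, the concentration reducing cell growth by 50% versus untreated controls, was read from plots of cell number (% of control) against concentration.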

The test system of series [19] is Human alphaherpesvirus 2. Description: Antiviral activity against HSV2. The format is functional, organism-based.
Series [20] concerns Human alphaherpesvirus 3. Kind of series: Antiviral activity against thymidine-kinase deficient VZV in HEL cells after 5 days by plaque reduction assay. The format is functional, organism-based. The following applies: Human alphaherpesvirus 3, HEL, 120 h. An outline of the steps: as §4
The test system of series [21] is Vaccinia virus. Kind of series: Antiviral activity against vaccinia virus. The format is functional, organism-based. Particulars: Orthopoxvirus vaccinia.

Values after ≈ are worked out from the molar mass of the structure shown. Active and inactive are the calls of the source. The rule behind the calls is not given here. Some results are limits rather than exact numbers.

The term EC50 denotes the concentration that produces a half-maximal response. Take `O=C(O)P(=O)(O)O` [FOSCARNET]: the result in series [1] was Active. The EC50 turned out to be 17 µg/mL (≈ 135 µM) in [2]; 14 µg/mL (≈ 111 µM) in series [3]; 35 µg/mL (≈ 278 µM) in series [4]; 135 µg/mL (≈ 1070 µM) in [5]; 37 µg/mL (≈ 294 µM) in [6]; 34 µg/mL (≈ 270 µM) in [7]. Moreover, the figures for the EC50 in [8] and in [9] were 29 µg/mL (≈ 230 µM) and 31 µg/mL (≈ 246 µM), respectively.
As usually defined, the CC50 is the concentration giving 50% cytotoxicity. Regarding `Cc1cn([C@@H]2O[C@H](CO[Si](C)(C)C(C)(C)C(C)C)[C@@]3(OS(=O)(=O)C=C3NC(=O)NC(=O)c3ccccc3)[C@H]2O[Si](C)(C)C(C)(C)C)c(=O)n(C)c1=O`, the EC50 in series [10] amounted to 1400 nM; in series [11], 1100 nM; in series [15] it was 660 nM; in [16], 11000 nM; in series [2] it was 0.9 µg/mL (≈ 1.16 µM); in series [3], 1 µg/mL (≈ 1.28 µM). Further, the EC50 turned out to be 3.1 µg/mL (≈ 3.98 µM) in series [4]; 0.78 µg/mL (≈ 1 µM) in series [5]; 1.1 µg/mL (≈ 1.41 µM) in series [6]; 0.86 µg/mL (≈ 1.1 µM) in series [7]; 0.67 µg/mL (≈ 0.86 µM) in [8]; 1.3 µg/mL (≈ 1.67 µM) in [9]. Besides, a half-maximal response in [20] (EC50) required 11000 nM. Also, in [12], the MCC at 72 h was at least 100 µM. Further, the result in series [13], in series [14], in series [17], in series [19] and in [21] was inactive. Besides, the CC50 at 72 h in [18] was over 50000 nM.
With `Cc1cn([C@@H]2O[C@H](CO[Si](C)(C)C(C)(C)C)[C@@]3(OS(=O)(=O)C=C3NC(=O)NC(=O)c3ccccc3)[C@H]2O[Si](C)(C)C(C)(C)C)c(=O)n(C)c1=O`, the EC50 in series [10] turned out to be 2400 nM; in series [11], 11000 nM. Moreover, the MCC at 72 h in [12] is at least 80 µM. For the same compound, the outcome in series [14] was inactive. Besides, in series [18], the CC50 at 72 h is over 200000 nM.
Regarding `Cc1cn([C@@H]2O[C@H](CO[Si](C)(C)C(C)(C)C(C)C)[C@@]3(OS(=O)(=O)C=C3NC(=O)NC(=O)c3ccccc3)[C@H]2O[Si](C)(C)C(C)(C)C(C)C)c(=O)n(C)c1=O`, the EC50 was found to be 1500 nM in series [10]; 1200 nM in series [11]; 540 nM in [15]; 11000 nM in series [16]; 3.3 µg/mL (≈ 4.09 µM) in series [2]; 2.6 µg/mL (≈ 3.22 µM) in [3]. Moreover, the EC50 in [4] stood at 5.6 µg/mL (≈ 6.94 µM); in series [5] it was 2.7 µg/mL (≈ 3.35 µM); in series [6], 2.7 µg/mL (≈ 3.35 µM); in [7], 5.5 µg/mL (≈ 6.81 µM); in [8] it was 2.9 µg/mL (≈ 3.59 µM); in series [9], 5.7 µg/mL (≈ 7.06 µM). This compound also displayed an EC50 in series [20] of 11000 nM. Moreover, the MCC at 72 h in [12] is at least 100 µM. For the same compound, the outcome in series [14], in series [17], in [19] and in [21] was inactive. Besides, the CC50 at 72 h in [18] was over 50000 nM.

The record behind these values is ChEMBL document CHEMBL1140035, “4"-Benzoylureido-TSAO derivatives as potent and selective non-nucleoside HCMV inhibitors. Structure-activity relationship and mechanism of antiviral action” (J Med Chem, 2008).
